According to ChEMBL document CHEMBL4376900, “Structure-Activity Relationship of Antischistosomal Ozonide Carboxylic Acids” (J Med Chem, 2020):
Converted amounts (≈) assume the structure as drawn.

What was measured:
[1] = Partition coefficient, logD of the compound at pH 7.4 by HPLC analysis; assay type: physicochemical; details: octanol/water
[2] = Kinetic solubility in pH 6.5 phosphate buffer incubated for 30 mins by nephelometry; assay type: physicochemical; details: read-out: Kinetic_solubility
How it was run: (§1)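 DMSO stocks (10 mg/mL) diluted into pH 6.5 phosphate buffer or 0.01 M HCl (about pH 2.0) at 1% final DMSO. After 30 min, a solubility range was determined by nephelometry.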

[3] = Kinetic solubility in pH 2.0 0.01M HCl buffer incubated for 30 mins by nephelometry; assay type: physicochemical; details: read-out: Kinetic_solubility; how it was run: as §1
[4] = Intrinsic clearance in human liver microsomes in presence of NADPH-regenerating system incubated over 60 mins; assay type: ADME, Microsome; details: read-out: CLH
How it was run: (§2)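 Compounds incubated at 37 °C with liver microsomes at 0.4 mg/mL protein. Reaction started by adding an NADPH-regenerating system and quenched with acetonitrile containing diazepam internal standard at several time points over 60 min. No-NADPH controls were quenched at 2, 30 and 60 min.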

[5] = Intrinsic clearance in mouse liver microsomes in presence of NADPH-regenerating system incubated over 60 mins; assay type: ADME, Microsome; details: read-out: CLH; how it was run: as §2
Schistosoma mansoni = assay: Antischistosomal activity against Schistosoma mansoni infected in NMRI mouse assessed as reduction in total adult worm burden at 400 mg/kg, po administered as single dose starting on day 49 post-infection and measured at 28 days post treatment relative to control; assay type: functional; set-up: scale not given: the % may be the effect or the level left
Albumin = Albumin (Homo sapiens, UniProt P02768); assay: Protein binding to human albumin by HPLC analysis; assay type: ADME; details: isolated protein
How it was run: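 Binding estimated chromatographically using a gradient HPLC method derived from the Valko approach.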

HFF = assay: Cytotoxicity in HFF assessed as reduction in cell viability up to 50 uM incubated for 24 hrs by Alamar blue sye based assay; details: human
How it was run: (§3)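 Cells maintained in D10 medium were grown to confluence, then exposed to increasing compound concentrations (0–100 μM) for 24 h. Alamar blue (10 mM) was then added for 4 h, and viability was read as fluorescence.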

U2OS = assay: Cytotoxicity in human U2OS assessed as reduction in cell viability up to 50 uM incubated for 24 hrs by Alamar blue sye based assay; how it was run: as §3
HEK-293T = assay: Cytotoxicity in human HEK293T assessed as reduction in cell viability up to 50 uM incubated for 24 hrs by Alamar blue sye based assay; how it was run: as §3
[6] = Cytotoxicity in human HC04 assessed as reduction in cell viability up to 50 uM incubated for 24 hrs by Alamar blue sye based assay; how it was run: as §3

Chain of Albumin (P02768 whole entry): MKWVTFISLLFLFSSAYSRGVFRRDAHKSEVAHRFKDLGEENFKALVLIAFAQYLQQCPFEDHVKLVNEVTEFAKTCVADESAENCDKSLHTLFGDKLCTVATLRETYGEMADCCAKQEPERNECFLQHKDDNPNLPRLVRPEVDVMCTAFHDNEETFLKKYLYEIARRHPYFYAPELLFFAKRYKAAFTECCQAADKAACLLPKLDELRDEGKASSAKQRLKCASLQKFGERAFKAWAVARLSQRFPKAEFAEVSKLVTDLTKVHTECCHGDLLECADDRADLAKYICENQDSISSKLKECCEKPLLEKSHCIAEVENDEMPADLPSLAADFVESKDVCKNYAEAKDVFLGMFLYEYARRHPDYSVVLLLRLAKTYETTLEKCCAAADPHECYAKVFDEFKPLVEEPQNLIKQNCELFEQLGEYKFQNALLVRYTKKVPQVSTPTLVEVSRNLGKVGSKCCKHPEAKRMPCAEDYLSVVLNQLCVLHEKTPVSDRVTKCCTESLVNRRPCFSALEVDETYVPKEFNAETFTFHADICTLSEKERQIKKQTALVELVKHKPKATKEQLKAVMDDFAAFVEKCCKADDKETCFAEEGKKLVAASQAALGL

Row | SMILES | logD [1] | solubility kinetic at 0.5 h [2] [µg/mL] | solubility kinetic at 0.5 h [3] [µg/mL] | microsomal CLint [4] [µL/min/mg] | microsomal CLint [5] [µL/min/mg] | Activity (Schistosoma mansoni) [%] | PPB (Albumin) [%] | Activity (HFF) | Activity (U2OS) | Activity (HEK-293T) | Activity [6]
1 | CS(=O)(=O)O.CS(=O)(=O)O.O=C(O)CNCc1ccc([C@H]2CC[C@]3(CC2)OOC2(O3)C3CC4CC2CC(C3)N4)cc1 (some centres not stated) | 1.6 | > 100 | 50 to 100 | < 7 | < 7 | 41 | – | – | – | – | –
2 | CS(=O)(=O)NC(=O)COc1ccc([C@H]2CC[C@]3(CC2)OOC2(O3)C3CC4CC(C3)CC2C4)cc1 (some centres not stated) | 3 | < 1.6 | 6.3 to 12.5 (≈ 12.8 to 25.4 µM) | < 7 | 12 | 53 | – | – | – | – | –
3 | O=C(O)CNC(=O)COc1ccc([C@H]2CC[C@]3(CC2)OOC2(O3)C3CC4CC(C3)CC2C4)cc1 (some centres not stated) | 3 | 12.5 to 25 (≈ 26.5 to 53 µM) | < 3.1 | < 7 | – | 76 | 98.5 | Non-Toxic | Non-Toxic | Non-Toxic | Non-Toxic
4 | CS(=O)(=O)O.O=C(O)CNCc1ccc([C@H]2CC[C@]3(CC2)OOC2(O3)C3CC4CC(C3)CC2C4)cc1 (some centres not stated) | 3.3 | < 12.5 | < 6.3 | < 7 | 10 | 90 | 97.6 | Non-Toxic | Non-Toxic | Non-Toxic | Non-Toxic
5 | O=C(O)COc1c(Cl)cc([C@H]2CC[C@]3(CC2)OOC2(O3)C3CC4CC(C3)CC2C4)cc1Cl (some centres not stated) | 3.3 | < 3.1 | 3.1 to 6.3 (≈ 6.41 to 13 µM) | – | – | 32 | – | – | – | – | –
6 | CC(C)(Oc1ccc([C@H]2CC[C@]3(CC2)OOC2(O3)C3CC4CC(C3)CC2C4)cc1)C(=O)O (some centres not stated) | 3.1 | < 1.6 | 3.1 to 6.3 (≈ 7 to 14.2 µM) | < 7 | 7 | 48 | > 99.5 | – | – | – | –
7 | O=C(O)CCCCOc1ccc([C@H]2CC[C@]3(CC2)OOC2(O3)C3CC4CC(C3)CC2C4)cc1 (some centres not stated) | 4 | < 1.6 | < 1.6 | < 7 | 13 | 51 | > 99.5 | – | – | – | –
8 | O=C(O)CN1CCC(Oc2ccc([C@H]3CC[C@]4(CC3)OOC3(O4)C4CC5CC(C4)CC3C5)cc2)CC1 (some centres not stated) | – | – | – | < 7 | < 7 | 75 | – | Non-Toxic | Non-Toxic | Non-Toxic | Non-Toxic
9 | O=C(O)COc1ccc([C@H]2CC[C@]3(CC2)OOC2(O3)C3CC4CC2CC(C3)C4=O)cc1 (some centres not stated) | 1.9 | < 1.6 | 50 to 100 (≈ 117 to 233 µM) | – | – | 24 | 97.8 | – | – | – | –
10 | O=C(O)c1cc([C@H]2CC[C@]3(CC2)OOC2(O3)C3CC4CC(C3)CC2C4)ccc1O (some centres not stated) | 3 | < 1.6 | > 100 | 108 | 20 | 36 | – | – | – | – | –
11 | CS(=O)(=O)O.NC1C2CC3CC1CC(C2)C31OO[C@]2(CC[C@@H](c3ccc(OCC(=O)O)cc3)CC2)O1 (some centres not stated) | 1.4 | 6.3 to 12.5 | < 1.6 | 13 | 8 | 30 | 94.2 | – | – | – | –
12 | O=C(O)COc1ccc([C@H]2CC[C@]3(CC2)OOC2(O3)C3CC4CC2CC(C3)C4O)cc1 (some centres not stated) | 1.7 | < 1.6 | 25 to 50 (≈ 58.1 to 116 µM) | < 7 | < 7 | 14 | 98.5 | – | – | – | –
13 | O=C([O-])C1CCN(CCOc2ccc([C@H]3CC[C@]4(CC3)OOC3(O4)C4CC5CC(C4)CC3C5)cc2)CC1.[Na+] (some centres not stated) | 3.8 | 3.1 to 6.3 | < 1.6 | < 7 | 9 | 0 | 98 | – | – | – | –
14 | O=C(O)COc1ccc([C@H]2CC[C@]3(CC2)OOC2(O3)C3CC4CC2CC(C3)C4(F)F)cc1 (some centres not stated) | 2.9 | < 1.6 | 12.5 to 25 (≈ 27.7 to 55.5 µM) | 23 | 130 | 57 | 99.4 | – | – | – | –
15 | CS(=O)(=O)O.O=C(O)C1CN(Cc2ccc([C@H]3CC[C@]4(CC3)OOC3(O4)C4CC5CC(C4)CC3C5)cc2)C1 (some centres not stated) | – | 6.3 to 12.5 | < 1.6 | 7 | 10 | 43 | – | – | – | – | –
16 | CS(=O)(=O)O.O=C(O)COc1ccc([C@H]2CC[C@]3(CC2)OOC2(O3)C3CC4CC2CC(C3)N4)cc1 (some centres not stated) | 1.3 | 3.1 to 6.3 | < 1.6 | 35 | 27 | 29 | – | – | – | – | –
17 | CC(=O)NC1C2CC3CC1CC(C2)C31OO[C@]2(CC[C@@H](c3ccc(OCC(=O)O)cc3)CC2)O1 (some centres not stated) | 1.8 | 3.1 to 6.3 (≈ 6.57 to 13.4 µM) | 12.5 to 25 (≈ 26.5 to 53 µM) | 10 | < 7 | 0 | 98.2 | – | – | – | –
18 | C[C@H]1[C@@H](O)O[C@@H]2O[C@@]3(C)CC[C@H]4[C@H](C)CC[C@@H]1[C@@]24OO3 [ARTENIMOL] | – | – | – | – | – | 66 | – | – | – | – | –
19 | CCOC(=O)COc1ccc([C@H]2CC[C@]3(CC2)OOC2(O3)C3CC4CC(C3)CC2C4)cc1 (some centres not stated) | > 5.3 | < 1.6 | < 0.78 | – | – | 60 | 98.9 | – | – | – | –
20 | O=C(O)COc1ccc([C@H]2CC[C@]3(CC2)OOC2(O3)C3CC4CC(C3)CC2C4)cc1C(=O)O (some centres not stated) | 1.9 | < 3.1 | > 100 | < 7 | 8 | 0 | 99.1 | – | – | – | –
21 | O=C(O)c1cccc([C@H]2CC[C@]3(CC2)OOC2(O3)C3CC4CC(C3)CC2C4)c1 (some centres not stated) | 3 | < 1.6 | < 1.6 | 12 | 30 | 63 | 98.9 | – | – | – | –
22 | O=C(O)CCCOc1ccc([C@H]2CC[C@]3(CC2)OOC2(O3)C3CC4CC(C3)CC2C4)cc1 (some centres not stated) | 3.6 | < 3.1 | < 1.6 | < 7 | 8 | 55 | > 99.5 | – | – | – | –
